Measured values reported in ChEMBL document CHEMBL4814016, “Balancing potency and basicity by incorporating fluoropyridine moieties: Discovery of a 1-amino-3,4-dihydro-2,6-naphthyridine BACE1 inhibitor that affords robust and sustained central Aβ reduction” (Eur J Med Chem, 2021).
Values belong to the compound of their own block, whether it stands above or below them.

Experiments:
[1] = Dissociation constant, pKa of compound by capillary electrophoresis; assay type: physicochemical
Method in brief: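 pKa measured by capillary electrophoresis.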

hERG (KCNH2) = hERG (KCNH2) (Homo sapiens, UniProt Q12809); experiment: Inhibition of human ERG at 5 uM by automated patch clamp assay relative to control
Method in brief: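 hERG inhibition measured at 5 µM with an automated patch clamp assay.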

Beta-secretase 1 [2] = biological target: T1, Beta-secretase 1 (Homo sapiens, UniProt P56817); experiment: Inhibition of BACE1 (unknown origin) by HTRF assay
Method in brief: (§1)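 The figures are means of at least two determinations. BACE1 activity was measured with a biochemical HTRF assay on an APP-derived peptide substrate. In the cellular assay, secreted Aβ40 from SH-SY5Y neuroblastoma cells transfected with human APP was measured by HTRF, and the IC50 derived from it.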

Beta-secretase 1 [3] = biological target: T1, Beta-secretase 1; experiment: Inhibition of BACE1 in human SH-SY5Y cells expressing APP assessed as reduction in Abeta40 by HTRF assay; assay type: cell-based; method in brief: as §1
P-gp (MDR1, ABCB1) = P-gp (MDR1, ABCB1) (Homo sapiens, UniProt P08183); experiment: Substrate activity at P-gp (unknown origin) transfected in LLC-PK1 cells expressing human MDR1 gene assessed as efflux ratio; assay type: ADME, cell-based
[4] = Ratio of drug level in Cerebrospinal fluid to plasma in Beagle dog at 1 mg/kg, po measured after 24 hrs; assay type: ADME, organism-based, Canis lupus familiaris, CSF/Plasma
Method in brief: (§2)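 Beagle dogs, n = 3, were given 1 mg/kg orally as a suspension in 0.5% methylcellulose. Plasma and CSF drug concentrations were measured at 3, 7, 10 and 24 h. The CSF ratio is CSF concentration over unbound plasma concentration.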

[5] = Ratio of drug level in Cerebrospinal fluid to plasma in Beagle dog at 1 mg/kg, po measured after 10 hrs; assay type: ADME, organism-based, Canis lupus familiaris, CSF/Plasma; method in brief: as §2
[6] = Clearance in rat at 0.5 mg/kg, iv; assay type: ADME, organism-based; settings: in vivo
Method in brief: (§3)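 Single iv dose of 0.5 mg/kg in rats, n = 2. Total clearance and steady-state volume of distribution were taken from the plasma profile.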

[7] = Volume of distribution at steady state in rat at 0.5 mg/kg, iv; assay type: ADME, organism-based; settings: in vivo, read-out: Vdss; method in brief: as §3
[8] = Metabolic stability in rat liver microsomes assessed as parent compound remaining measured after 30 mins; assay type: ADME, Microsome; settings: read-out: Stabilty
Method in brief: (§4)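 Parent compound remaining (%) measured after 30 min incubation in rat or dog liver microsomes.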

[9] = Ratio of drug level in brain to plasma in rat at 0.5 mg/kg, iv; assay type: ADME, organism-based
Method in brief: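 Rats given 0.5 mg/kg iv, n = 2. Result is the total brain-to-plasma concentration ratio (Kp).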

[10] = Cmax in rat at 1 mg/kg, po; assay type: ADME, organism-based; set-up: route oral, dose 1 mg/kg; settings: in vivo
Method in brief: (§5)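 Rats dosed orally at 1 mg/kg, n = 2. Plasma AUC, Cmax and Tmax were taken from the profile. Bioavailability was calculated against an iv dose of 0.5 mg/kg, n = 2.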

[11] = Plasma concentration in Beagle dog at 1 mg/kg, po measured after 24 hrs; assay type: ADME, organism-based, Canis lupus familiaris; method in brief: as §2
[12] = Fraction unbound in rat serum; assay type: ADME, cell-free
Method in brief: (§6)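 Fraction unbound measured in rat and dog serum.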

[13] = Tmax in Beagle dog at 1 mg/kg, po; settings: in vivo
[14] = Plasma concentration in Beagle dog at 1 mg/kg, po measured after 3 hrs; assay type: ADME, organism-based, Canis lupus familiaris; method in brief: as §2
[15] = Ratio of drug level in Beagle dog cerebrospinal fluid after 10 hrs to IC50 for inhibition of BACE1 in human SH-SY5Y cells expressing APP assessed as reduction in Abeta40 by HTRF assay; assay type: cell-based
Method in brief: (§7)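 CSF drug concentration in dogs dosed orally at 1 mg/kg (0.5% methylcellulose suspension) at 10 and 24 h, divided by the cellular Aβ40 HTRF IC50 from SH-SY5Y cells expressing human APP.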

[16] = Drug concentration in Beagle dog cerebrospinal fluid at 1 mg/kg, po measured after 10 hrs; assay type: ADME, organism-based, Canis lupus familiaris; settings: read-out: Ct; method in brief: as §2
[17] = Fraction unbound in Beagle dog serum; assay type: ADME, cell-free, Canis lupus familiaris; method in brief: as §6
[18] = Drug concentration in Beagle dog cerebrospinal fluid at 1 mg/kg, po measured after 24 hrs; assay type: ADME, organism-based, Canis lupus familiaris; settings: read-out: Ct; method in brief: as §2
[19] = Tmax in rat at 1 mg/kg, po; assay type: ADME, organism-based; settings: in vivo; method in brief: as §5
[20] = In vivo inhibition of amyloid beta in Beagle dog cerebrospinal fluid at 1 mg/kg, po measured after 24 hrs by ELISA; assay type: functional; settings: Canis lupus familiaris
Method in brief: (§8)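 Beagle dogs, n = 3, received 1 mg/kg orally as a 0.5% methylcellulose suspension. Total Aβ in CSF was measured by ELISA at 10 and 24 h and expressed as % reduction.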

[21] = Ratio of drug level in Beagle dog cerebrospinal fluid after 24 hrs to IC50 for inhibition of BACE1 in human SH-SY5Y cells expressing APP assessed as reduction in Abeta40 by HTRF assay; assay type: cell-based; method in brief: as §7
[22] = AUC in rat at 1 mg/kg, po; assay type: ADME, organism-based; set-up: dose 1 mg/kg; settings: in vivo; method in brief: as §5
[23] = Metabolic stability in Beagle dog liver microsomes assessed as parent compound remaining measured after 30 mins; assay type: ADME, Canis lupus familiaris, Microsome; settings: read-out: Stabilty; method in brief: as §4
[24] = Plasma concentration in Beagle dog at 1 mg/kg, po measured after 10 hrs; assay type: ADME, organism-based, Canis lupus familiaris; method in brief: as §2
[25] = AUC in Beagle dog at 1 mg/kg, po; settings: in vivo
[26] = Cmax in Beagle dog at 1 mg/kg, po; settings: in vivo
[27] = Plasma concentration in Beagle dog at 1 mg/kg, po measured after 7 hrs; assay type: ADME, organism-based, Canis lupus familiaris; method in brief: as §2
[28] = Oral bioavailability in rat at 1 mg/kg; assay type: ADME, organism-based; settings: in vivo; method in brief: as §5
[29] = In vivo inhibition of amyloid beta in Beagle dog cerebrospinal fluid at 1 mg/kg, po measured after 10 hrs by ELISA; assay type: functional; settings: Canis lupus familiaris; method in brief: as §8
Beta-secretase 1 [30] = biological target: T1, Beta-secretase 1; experiment: Inhibition of BACE1 (unknown origin)

hERG (KCNH2), sequence (Q12809 whole entry): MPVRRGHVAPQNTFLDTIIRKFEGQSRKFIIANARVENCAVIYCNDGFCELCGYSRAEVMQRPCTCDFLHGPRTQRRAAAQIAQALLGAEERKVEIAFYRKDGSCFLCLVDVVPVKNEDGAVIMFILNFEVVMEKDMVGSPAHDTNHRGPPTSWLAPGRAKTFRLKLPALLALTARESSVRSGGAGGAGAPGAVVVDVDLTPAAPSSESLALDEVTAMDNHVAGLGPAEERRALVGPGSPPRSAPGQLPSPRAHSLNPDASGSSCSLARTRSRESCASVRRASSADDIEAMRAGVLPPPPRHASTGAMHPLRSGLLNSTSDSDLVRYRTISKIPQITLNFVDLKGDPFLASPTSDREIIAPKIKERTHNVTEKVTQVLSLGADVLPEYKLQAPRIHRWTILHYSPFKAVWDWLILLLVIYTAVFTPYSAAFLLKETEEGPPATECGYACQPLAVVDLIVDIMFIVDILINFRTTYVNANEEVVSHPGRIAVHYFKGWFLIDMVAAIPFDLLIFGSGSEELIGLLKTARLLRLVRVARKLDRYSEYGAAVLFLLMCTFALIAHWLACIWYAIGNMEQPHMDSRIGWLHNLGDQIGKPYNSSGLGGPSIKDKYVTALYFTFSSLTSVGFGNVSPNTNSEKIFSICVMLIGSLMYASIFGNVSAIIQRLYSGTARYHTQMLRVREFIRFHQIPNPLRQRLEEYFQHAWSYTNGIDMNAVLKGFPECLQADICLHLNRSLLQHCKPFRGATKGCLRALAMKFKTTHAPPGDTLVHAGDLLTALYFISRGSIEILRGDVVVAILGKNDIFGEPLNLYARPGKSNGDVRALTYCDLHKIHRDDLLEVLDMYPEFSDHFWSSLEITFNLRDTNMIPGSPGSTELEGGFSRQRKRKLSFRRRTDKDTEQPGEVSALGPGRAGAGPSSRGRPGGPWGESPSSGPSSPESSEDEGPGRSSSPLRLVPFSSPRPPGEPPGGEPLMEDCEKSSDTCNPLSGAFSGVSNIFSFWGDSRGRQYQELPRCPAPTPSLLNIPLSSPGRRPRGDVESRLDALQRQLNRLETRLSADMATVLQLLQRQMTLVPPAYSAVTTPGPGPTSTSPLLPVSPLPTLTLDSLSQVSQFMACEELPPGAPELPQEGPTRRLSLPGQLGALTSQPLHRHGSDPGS
P-gp (MDR1, ABCB1), sequence (P08183 whole entry): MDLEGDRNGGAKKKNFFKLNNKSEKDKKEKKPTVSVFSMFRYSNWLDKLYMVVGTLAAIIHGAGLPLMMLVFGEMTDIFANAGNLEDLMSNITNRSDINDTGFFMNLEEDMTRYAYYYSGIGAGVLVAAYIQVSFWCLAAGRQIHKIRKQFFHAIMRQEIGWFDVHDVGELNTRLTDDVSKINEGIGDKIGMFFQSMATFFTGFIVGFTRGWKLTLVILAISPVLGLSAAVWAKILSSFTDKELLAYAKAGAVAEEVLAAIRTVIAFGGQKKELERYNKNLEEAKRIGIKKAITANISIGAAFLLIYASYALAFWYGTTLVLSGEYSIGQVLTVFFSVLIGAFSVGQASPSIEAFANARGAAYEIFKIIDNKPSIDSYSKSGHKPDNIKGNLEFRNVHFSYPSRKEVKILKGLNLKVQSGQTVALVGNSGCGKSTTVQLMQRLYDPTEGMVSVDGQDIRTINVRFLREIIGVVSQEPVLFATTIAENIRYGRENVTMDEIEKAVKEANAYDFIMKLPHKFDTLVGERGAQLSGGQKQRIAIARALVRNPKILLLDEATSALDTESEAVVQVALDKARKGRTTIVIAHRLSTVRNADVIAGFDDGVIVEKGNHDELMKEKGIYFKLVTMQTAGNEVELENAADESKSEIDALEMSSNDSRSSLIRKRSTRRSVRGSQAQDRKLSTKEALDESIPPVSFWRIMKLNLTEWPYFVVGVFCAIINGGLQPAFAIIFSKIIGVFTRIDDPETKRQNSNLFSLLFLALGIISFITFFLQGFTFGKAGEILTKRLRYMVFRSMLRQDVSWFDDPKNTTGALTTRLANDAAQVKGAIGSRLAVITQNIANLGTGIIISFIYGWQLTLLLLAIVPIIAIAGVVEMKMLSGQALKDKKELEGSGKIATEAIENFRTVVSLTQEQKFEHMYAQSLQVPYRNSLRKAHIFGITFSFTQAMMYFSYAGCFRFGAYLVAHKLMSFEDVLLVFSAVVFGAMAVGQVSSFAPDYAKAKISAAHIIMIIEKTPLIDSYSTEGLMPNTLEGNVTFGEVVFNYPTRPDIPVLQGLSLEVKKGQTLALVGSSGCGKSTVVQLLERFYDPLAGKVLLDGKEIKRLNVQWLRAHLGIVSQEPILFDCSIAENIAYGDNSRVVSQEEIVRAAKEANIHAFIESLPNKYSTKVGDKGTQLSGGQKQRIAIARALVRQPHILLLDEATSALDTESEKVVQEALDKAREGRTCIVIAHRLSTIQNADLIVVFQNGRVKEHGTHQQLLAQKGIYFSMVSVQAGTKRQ
T1 sequence (P56817 whole entry): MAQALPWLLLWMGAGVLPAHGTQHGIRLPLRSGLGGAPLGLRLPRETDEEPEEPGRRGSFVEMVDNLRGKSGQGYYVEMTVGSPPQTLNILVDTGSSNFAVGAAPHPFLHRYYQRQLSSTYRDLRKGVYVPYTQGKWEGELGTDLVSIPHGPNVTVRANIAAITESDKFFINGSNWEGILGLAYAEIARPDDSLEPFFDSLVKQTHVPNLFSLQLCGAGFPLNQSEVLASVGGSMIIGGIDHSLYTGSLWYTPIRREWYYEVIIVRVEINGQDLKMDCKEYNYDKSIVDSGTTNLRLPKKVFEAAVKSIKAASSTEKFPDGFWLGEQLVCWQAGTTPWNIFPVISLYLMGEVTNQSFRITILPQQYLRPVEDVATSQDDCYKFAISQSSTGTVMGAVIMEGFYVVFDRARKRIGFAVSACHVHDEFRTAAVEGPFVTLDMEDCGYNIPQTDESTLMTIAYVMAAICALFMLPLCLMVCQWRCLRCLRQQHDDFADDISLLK

pKa [1]: 7.3
IC50 (Beta-secretase 1 [2]): 0.118 µM
IC50 (Beta-secretase 1 [3]): 0.011 µM
Compound: CC1(c2cc(NC(=O)c3ccc(C#N)cn3)ccc2F)Cc2cncc(F)c2C(N)=N1 (configuration not stated)
inhibition at 5 µM (hERG (KCNH2)): 92%

pKa [1]: 7.6
efflux ratio (P-gp (MDR1, ABCB1)): 13
IC50 (Beta-secretase 1 [2]): 0.012 µM
IC50 (Beta-secretase 1 [3]): 0.00025 µM
Compound: CC1(c2cc(NC(=O)c3ccc(C#N)cn3)ccc2F)Cc2c(F)cncc2C(N)=N1 (configuration not stated)
inhibition at 5 µM (hERG (KCNH2)): 72%

pKa [1]: 8.2
Kp at 24 h [4]: 0.083
efflux ratio (P-gp (MDR1, ABCB1)): 13
Kp at 10 h [5]: 0.07
clearance [6]: 45 mL/min/kg
Vd [7]: 14 L/kg
remaining at 0.5 h [8]: 22%
Kp [9]: 0.28
Cmax [10]: 9 ng/mL
concentration at 24 h [11]: 47 ng/mL
fraction unbound [12]: 0.15
IC50 (Beta-secretase 1 [2]): 0.0091 µM
Tmax [13]: 4.3 h
concentration at 3 h [14]: 72 ng/mL
Ratio [15]: 3.3
concentration at 10 h [16]: 0.56 ng/mL
fraction unbound [17]: 0.14
concentration at 24 h [18]: 0.52 ng/mL
Tmax [19]: 4 h
Ratio [21]: 3
AUC [22]: 122 ng·h/mL
remaining at 0.5 h [23]: 93%
concentration at 10 h [24]: 64 ng/mL
AUC [25]: 3890 ng·h/mL
Cmax [26]: 78 ng/mL
concentration at 7 h [27]: 65 ng/mL
bioavailability [28]: 33%
IC50 (Beta-secretase 1 [3]): 0.00041 µM
Compound: C[C@@]1(c2cc(NC(=O)c3ccc(C#N)cn3)ccc2F)Cc2c(ccnc2F)C(N)=N1
inhibition at 5 µM (hERG (KCNH2)): 88%
inhibition in vivo at 1 mg/kg [20]: 47%
inhibition in vivo at 1 mg/kg [29]: 49%

IC50 (Beta-secretase 1 [2]): 0.014 µM
IC50 (Beta-secretase 1 [3]): 0.00036 µM
Compound: CC1(c2cc(NC(=O)c3ccc(C#N)cn3)ccc2F)Cc2c(ccnc2F)C(N)=N1 (configuration not stated)

IC50 (Beta-secretase 1 [30]): 0.082 µM
Compound: CC1(c2cc(NC(=O)c3ccc(C#N)cn3)ccc2F)N=C(N)c2ccccc2O1 (configuration not stated)

pKa [1]: 9
efflux ratio (P-gp (MDR1, ABCB1)): 37
IC50 (Beta-secretase 1 [2]): 0.021 µM
IC50 (Beta-secretase 1 [3]): 0.0015 µM
Compound: CC1(c2cc(NC(=O)c3ccc(C#N)cn3)ccc2F)Cc2cnccc2C(N)=N1 (configuration not stated)
inhibition at 5 µM (hERG (KCNH2)): 85%

pKa [1]: 9.5
IC50 (Beta-secretase 1 [2]): 0.0081 µM
IC50 (Beta-secretase 1 [3]): 0.0013 µM
Compound: CC1(c2cc(NC(=O)c3ccc(C#N)cn3)ccc2F)Cc2ccncc2C(N)=N1 (configuration not stated)
inhibition at 5 µM (hERG (KCNH2)): 83%

pKa [1]: 9.4
IC50 (Beta-secretase 1 [3]): 0.0041 µM
Compound: CC1(c2cc(NC(=O)c3ccc(C#N)cn3)ccc2F)Cc2ncccc2C(N)=N1 (configuration not stated)

pKa [1]: 9.8
IC50 (Beta-secretase 1 [2]): 0.394 µM
IC50 (Beta-secretase 1 [3]): 0.026 µM
Compound: CC1(c2cc(NC(=O)c3ccc(C#N)cn3)ccc2F)Cc2cccnc2C(N)=N1 (configuration not stated)
